According to ChEMBL document CHEMBL4396943, “The tetrahydroxanthone-dimer phomoxanthone A is a strong inducer of apoptosis in cisplatin-resistant solid cancer cells” (Bioorg Med Chem, 2019):
Activity calls are given as the source filed them. The calls are words filed in the database; no cut-off is given here.

How the values were obtained:
[1] = system: A2780cisR; assay: Induction of apoptosis in human A2780cisR cells assessed as decrease in mitochondrial membrane potential at 20 uM incubated for 24 hrs by TMRE staining based flow cytometry; type: functional, cell-based
Procedure, shortened: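 Cells seeded overnight; complete medium swapped for FBS-free medium just before treatment to avoid TMRE ester cleavage. Exposure to PXA for 1 h, 2 h or 24 h. TMRE staining 20 min, cells collected by trypsinisation, ΔΨm read by flow cytometry. Medium served as negative control, 20 µM CCCP as positive control. Mean ± SEM reported.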

[2] = system: J82; assay: Induction of apoptosis in cisplatin resistant human J82 cells assessed as depolarization of mitochondrial membrane potential at 20 uM incubated for 2 hrs by hoechst 33342 staining based fluorescence microscopy; type: functional, cell-based
Procedure, shortened: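 J82CisR cells exposed 2 h, then labelled with TMRE and Hoechst 33342 for 20 min. TMRE signal imaged on a high-content fluorescence imaging platform. Untreated medium control and 20 µM CCCP positive control.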

[3] = system: J82; assay: Induction of apoptosis in human J82 cells assessed as depolarization of mitochondrial membrane potential at 20 uM incubated for 2 hrs by hoechst 33342 staining based fluorescence microscopy; type: functional, cell-based
Procedure, shortened: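 J82 cells treated 2 h with PXA, then labelled 20 min with TMRE plus Hoechst 33342. ΔΨm read by high-content fluorescence imaging. Untreated medium and 20 µM CCCP served as controls.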

[4] = system: A2780; assay: Induction of apoptosis in human A2780 cells assessed as decrease in mitochondrial membrane potential at 20 uM incubated for 24 hrs by TMRE staining based flow cytometry; type: functional, cell-based
Procedure, shortened: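 Cells seeded overnight; medium switched to FBS-free just before treatment to avoid TMRE ester cleavage. Exposure 1 h, 2 h or 24 h, then TMRE staining for 20 min. Cells trypsinized, centrifuged at 4 °C and read by flow cytometry. Medium as negative control, 20 µM CCCP as positive control. […]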

[5] = system: A2780cisR; assay: Cell cycle arrest in human A2780cisR cells assessed as accumulation at G1 phase incubated for 24 hrs by propidium iodide staining based flow cytometry (reference value: 68.7%); type: functional
[6] = system: J82; assay: Cell cycle arrest in cisplatin resistant human J82 cells assessed as accumulation at G1 phase incubated for 24 hrs by propidium iodide staining based flow cytometry (reference value: 78.1%); type: functional
[7] = system: J82; assay: Cell cycle arrest in human J82 cells assessed as accumulation at G1 phase incubated for 24 hrs by propidium iodide staining based flow cytometry (reference value: 69.6%); type: functional
[8] = system: A2780; assay: Cell cycle arrest in human A2780 cells assessed as accumulation at G1 phase incubated for 24 hrs by propidium iodide staining based flow cytometry (reference value: 61.8%); type: functional

SMILES | Activity [1] | Activity [2] | Activity [3] | Activity [4] | Activity [5] [%] | Activity [6] [%] | Activity [7] [%] | Activity [8] [%]
N#CC(C#N)=NNc1cccc(Cl)c1 | Active | Active | Active | Active |  |  |  | 
CC(=O)O[C@H]1C(=O)[C@@]2(C)[C@H]([C@H](OC(=O)c3ccccc3)[C@]3(O)C[C@H](OC(=O)[C@H](O)[C@@H](NC(=O)c4ccccc4)c4ccccc4)C(C)=C1C3(C)C)[C@]1(OC(C)=O)CO[C@@H]1C[C@@H]2O [PACLITAXEL] |  |  |  |  | 21.3 | 29.1 | 35.1 | 22.6
